Reference: ChEMBL document CHEMBL4043276, “Design, synthesis and biological evaluation of 2-acetyl-5-O-(amino-alkyl)phenol derivatives as multifunctional agents for the treatment of Alzheimer's disease” (Bioorg Med Chem Lett, 2017)
Calls of active or inactive are those of the source. The rule behind the calls is not given here.

Molecular target: Acetylcholinesterase (Electrophorus electricus) (UniProt O42275)
Assay: Inhibition of electric eel AChE at 50 uM using acetylthiocholine as substrate incubated for 15 mins by Ellman's method relative to control
Conditions: not given

Sequence of Acetylcholinesterase (Electrophorus electricus) (O42275 24-633 limits assumed): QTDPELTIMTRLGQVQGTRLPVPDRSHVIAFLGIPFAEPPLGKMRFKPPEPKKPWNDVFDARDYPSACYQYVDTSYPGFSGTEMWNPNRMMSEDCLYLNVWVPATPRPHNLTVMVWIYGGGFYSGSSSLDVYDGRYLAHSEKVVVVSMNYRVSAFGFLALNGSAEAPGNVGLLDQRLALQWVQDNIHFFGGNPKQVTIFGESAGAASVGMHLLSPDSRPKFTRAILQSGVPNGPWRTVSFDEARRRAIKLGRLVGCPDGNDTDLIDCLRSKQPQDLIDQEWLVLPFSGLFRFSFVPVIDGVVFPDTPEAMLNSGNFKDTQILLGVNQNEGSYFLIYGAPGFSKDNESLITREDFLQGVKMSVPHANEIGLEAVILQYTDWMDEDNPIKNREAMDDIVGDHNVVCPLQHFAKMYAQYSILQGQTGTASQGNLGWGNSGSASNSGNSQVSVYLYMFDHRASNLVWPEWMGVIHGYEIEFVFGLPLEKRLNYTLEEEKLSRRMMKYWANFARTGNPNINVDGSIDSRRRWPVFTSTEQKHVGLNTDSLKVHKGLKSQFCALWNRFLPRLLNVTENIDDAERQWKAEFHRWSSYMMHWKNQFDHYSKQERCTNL

Structure (SMILES) | inhibition
CC(=O)c1ccc(O)cc1O | < 5%

Tested on: PC-12
Assay: Protection against H2O2-induced cell injury in rat PC12 cells assessed as cell viability at 10 uM preincubated for 2 hrs followed by H2O2 addition measured after 24 hrs by MTT assay (reference value: 46.5%)
Type: functional
Conditions: read-out: Activity
Outline: (§1)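 PC12 cells were injured with 100 μM H2O2. Viability was measured by MTT reduction and compared with untreated control and with the H2O2-only group.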

Structure (SMILES) | viability at 10 µM
CC(=O)c1ccc(OCCCN2CCN(Cc3ccccc3)CC2)cc1O | 73.3%

Tested on: not listed separately
Assay: Metal chelating activity assessed as mole fraction of compound required to show 1:1 stoichiometry for Cu2+-compound complex at 37.5 uM after 30 mins by UV-Visible spectrophotometric method
Conditions: not given

Structure (SMILES) | Activity
CC(=O)c1ccc(OCCCN2CCN(Cc3ccccc3)CC2)cc1O | 0.99 molar ratio

Molecular target: Acetylcholinesterase (Electrophorus electricus) (UniProt O42275)
Conditions: 0.5 to 2 uM

Structure (SMILES) | inhibition
CC(=O)c1ccc(OCCCN2CCN(Cc3ccccc3)CC2)cc1O | Active

Tested on: PC-12
Assay: Protection against H2O2-induced cell injury in rat PC12 cells assessed as cell viability preincubated for 2 hrs followed by H2O2 addition measured after 24 hrs by MTT assay
Type: functional, cell-based
Conditions: not given
Outline: as §1

Structure (SMILES) | Activity
CC(=O)c1ccc(OCCCN2CCN(Cc3ccccc3)CC2)cc1O | Dose-dependent effect

Tested on: not listed separately
Assay: Metal chelating activity assessed as compound-Zn2+ complex formation at 37.5 uM after 30 mins by UV-Visible spectrophotometric method
Conditions: not given

Structure (SMILES) | Activity
CC(=O)c1ccc(OCCCN2CCN(Cc3ccccc3)CC2)cc1O | inactive

Tested on: PC-12
Assay: Protection against H2O2-induced cell injury in rat PC12 cells assessed as cell viability at 1 uM preincubated for 2 hrs followed by H2O2 addition measured after 24 hrs by MTT assay (reference value: 46.5%)
Type: functional
Conditions: read-out: Activity
Outline: as §1

Structure (SMILES) | viability at 1 µM
CC(=O)c1ccc(OCCCN2CCN(Cc3ccccc3)CC2)cc1O | 59.6%

Tested on: not listed separately
Assay: Metal chelating activity assessed as compound-Al3+ complex formation at 37.5 uM after 30 mins by UV-Visible spectrophotometric method
Conditions: not given

Structure (SMILES) | Activity
CC(=O)c1ccc(OCCCN2CCN(Cc3ccccc3)CC2)cc1O | inactive

Tested on: not listed separately
Assay: Antioxidant activity assessed as trolox equivalent of […]-induced radical scavenging activity measured every minute for 90 mins by ORAC fluorescein assay
Type: functional
Conditions: not given
Outline: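 Measured by the ORAC-FL fluorescein method. Values are given as μM Trolox equivalent per μM of test compound.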

Structure (SMILES) | Activity
CC(=O)c1ccc(O)cc1O | 2.5 equiv
CC(=O)c1ccc(OCCCCCCN2CCN(Cc3ccccc3)CC2)cc1O | 1.3 equiv
CC(=O)c1ccc(OCCCCCCN2CCN(c3ncccn3)CC2)cc1O | 0.98 equiv
CC(=O)c1ccc(OCCCCN2CCCCC2)cc1O | 1 equiv
CC(=O)c1ccc(OCCCCCCN2CCN(c3ccccn3)CC2)cc1O | 1.1 equiv
CC(=O)c1ccc(OCCCCCN2CCN(c3ncccn3)CC2)cc1O | 1 equiv
CC(=O)c1ccc(OCCCN2CCN(Cc3ccccc3)CC2)cc1O | 1.5 equiv

Molecular target: Acetylcholinesterase (Electrophorus electricus, UniProt O42275)
Sequence (O42275 whole entry): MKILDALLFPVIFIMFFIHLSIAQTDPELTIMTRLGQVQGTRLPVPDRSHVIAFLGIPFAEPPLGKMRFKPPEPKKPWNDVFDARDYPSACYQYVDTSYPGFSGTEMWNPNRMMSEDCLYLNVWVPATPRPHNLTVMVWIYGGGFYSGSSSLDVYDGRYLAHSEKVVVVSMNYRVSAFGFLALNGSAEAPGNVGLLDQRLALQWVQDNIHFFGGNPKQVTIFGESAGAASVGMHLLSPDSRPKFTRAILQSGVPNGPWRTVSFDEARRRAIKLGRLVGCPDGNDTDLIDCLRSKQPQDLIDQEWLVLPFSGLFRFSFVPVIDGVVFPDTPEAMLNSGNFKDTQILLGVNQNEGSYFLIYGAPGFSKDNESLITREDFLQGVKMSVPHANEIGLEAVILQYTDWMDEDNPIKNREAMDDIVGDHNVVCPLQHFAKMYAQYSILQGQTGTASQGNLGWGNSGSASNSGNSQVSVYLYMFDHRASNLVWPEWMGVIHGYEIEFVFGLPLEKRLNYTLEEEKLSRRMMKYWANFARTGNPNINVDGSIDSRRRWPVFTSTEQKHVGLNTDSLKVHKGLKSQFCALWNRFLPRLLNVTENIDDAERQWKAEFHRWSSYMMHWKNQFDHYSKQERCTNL
Assay: Inhibition of electric eel AChE using acetylthiocholine as substrate incubated for 15 mins by Ellman's method
Conditions: not given

Structure (SMILES) | IC50
CC(=O)c1ccc(OCCCCCCN2CCN(Cc3ccccc3)CC2)cc1O | 16.8 µM
CC(=O)c1ccc(OCCCCCCN2CCN(c3ncccn3)CC2)cc1O | 57 µM
CC(=O)c1ccc(OCCCCN2CCCCC2)cc1O | 8.8 µM
CC(=O)c1ccc(OCCCCCCN2CCN(c3ccccn3)CC2)cc1O | 25.8 µM
CC(=O)c1ccc(OCCCCCN2CCN(c3ncccn3)CC2)cc1O | 51.8 µM
CC(=O)c1ccc(OCCCN2CCN(Cc3ccccc3)CC2)cc1O | 0.96 µM

Molecular target: BuChE (butyrylcholinesterase) (Equus caballus, UniProt P81908)
Sequence (P81908 whole entry): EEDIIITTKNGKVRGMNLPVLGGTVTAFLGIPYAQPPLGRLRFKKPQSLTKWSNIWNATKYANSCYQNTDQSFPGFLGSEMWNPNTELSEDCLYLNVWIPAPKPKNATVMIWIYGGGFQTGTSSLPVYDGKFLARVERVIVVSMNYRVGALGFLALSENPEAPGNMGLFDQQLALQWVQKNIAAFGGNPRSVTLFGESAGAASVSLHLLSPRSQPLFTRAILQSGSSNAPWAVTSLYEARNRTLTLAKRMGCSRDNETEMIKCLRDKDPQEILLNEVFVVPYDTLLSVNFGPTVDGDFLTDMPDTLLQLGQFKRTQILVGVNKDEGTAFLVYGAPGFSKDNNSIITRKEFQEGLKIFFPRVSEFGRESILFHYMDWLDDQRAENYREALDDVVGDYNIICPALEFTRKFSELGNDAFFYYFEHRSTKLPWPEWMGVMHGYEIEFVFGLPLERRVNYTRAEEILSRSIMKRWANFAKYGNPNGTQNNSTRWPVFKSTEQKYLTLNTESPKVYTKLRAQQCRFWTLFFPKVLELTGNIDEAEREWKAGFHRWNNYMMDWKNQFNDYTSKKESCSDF
Assay: Inhibition of equine serum BuChE at 50 uM incubated for 15 mins by Ellman's method relative to control
Conditions: horse

Structure (SMILES) | inhibition at 0.25 h, 50 µM
CC(=O)c1ccc(O)cc1O | < 5%
CC(=O)c1ccc(OCCCCCCN2CCN(c3ncccn3)CC2)cc1O | < 5%
CC(=O)c1ccc(OCCCCN2CCCCC2)cc1O | 21.4%
CC(=O)c1ccc(OCCCCCCN2CCN(c3ccccn3)CC2)cc1O | < 5%

Molecular target: Cholinesterase (Equus caballus, UniProt P81908)
Sequence (P81908 whole entry): as above
Type: ADME
Conditions: not given

Structure (SMILES) | IC50
CC(=O)c1ccc(OCCCCCCN2CCN(Cc3ccccc3)CC2)cc1O | 75.4 µM
CC(=O)c1ccc(OCCCCCN2CCN(c3ncccn3)CC2)cc1O | 137 µM
CC(=O)c1ccc(OCCCN2CCN(Cc3ccccc3)CC2)cc1O | 31.4 µM

Molecular target: T1, Amine oxidase [flavin-containing] B (Homo sapiens, UniProt P27338)
T1 sequence (P27338 whole entry): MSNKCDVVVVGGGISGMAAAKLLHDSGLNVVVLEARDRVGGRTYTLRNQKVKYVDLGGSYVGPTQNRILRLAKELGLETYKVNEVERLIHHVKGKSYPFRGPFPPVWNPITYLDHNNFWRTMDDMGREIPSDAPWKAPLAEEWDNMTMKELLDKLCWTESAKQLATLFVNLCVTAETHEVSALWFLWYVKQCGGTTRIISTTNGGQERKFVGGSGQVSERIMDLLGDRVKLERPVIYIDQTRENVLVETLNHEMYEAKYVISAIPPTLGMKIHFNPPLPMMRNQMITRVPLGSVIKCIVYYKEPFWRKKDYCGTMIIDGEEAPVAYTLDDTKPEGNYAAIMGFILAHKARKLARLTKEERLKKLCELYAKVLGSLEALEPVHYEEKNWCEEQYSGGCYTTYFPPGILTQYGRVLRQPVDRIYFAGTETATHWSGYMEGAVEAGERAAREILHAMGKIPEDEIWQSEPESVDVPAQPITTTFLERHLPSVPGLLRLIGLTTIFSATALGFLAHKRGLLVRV
Conditions: not given

Structure (SMILES) | IC50
CC(=O)c1ccc(OCCCCCCN2CCN(Cc3ccccc3)CC2)cc1O | 30.8 µM
CC(=O)c1ccc(OCCCCCCN2CCN(c3ncccn3)CC2)cc1O | 34.6 µM
CC(=O)c1ccc(OCCCCN2CCCCC2)cc1O | 2.5 µM
CC(=O)c1ccc(OCCCCCCN2CCN(c3ccccn3)CC2)cc1O | 20.7 µM
CC(=O)c1ccc(OCCCCCN2CCN(c3ncccn3)CC2)cc1O | 15.5 µM
CC(=O)c1ccc(OCCCN2CCN(Cc3ccccc3)CC2)cc1O | 6.8 µM

Tested on: not listed separately
Assay: Selectivity index, ratio of IC50 for equine serum BuChE to IC50 for electric eel AChE
Conditions: not given
Outline: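 IC50 values for E. electricus AChE and equine serum BuChE came from a modified Ellman assay, each the mean of three independent experiments run in triplicate. The selectivity index is the ratio of the two IC50 values.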

Structure (SMILES) | Ratio IC50
CC(=O)c1ccc(OCCCCCCN2CCN(Cc3ccccc3)CC2)cc1O | 4.5
CC(=O)c1ccc(OCCCCCN2CCN(c3ncccn3)CC2)cc1O | 2.6
CC(=O)c1ccc(OCCCN2CCN(Cc3ccccc3)CC2)cc1O | 32.7

Tested on: not listed separately
Assay: Effective permeability of the compound by PAMPA
Type: physicochemical
Conditions: read-out: Peff

Structure (SMILES) | Papp
CC(=O)c1ccc(OCCCN2CCN(Cc3ccccc3)CC2)cc1O | 13.3 ×10⁻⁶ cm/s

Molecular target: T2, Amine oxidase [flavin-containing] A (Homo sapiens, UniProt P21397)
T2 sequence (P21397 whole entry): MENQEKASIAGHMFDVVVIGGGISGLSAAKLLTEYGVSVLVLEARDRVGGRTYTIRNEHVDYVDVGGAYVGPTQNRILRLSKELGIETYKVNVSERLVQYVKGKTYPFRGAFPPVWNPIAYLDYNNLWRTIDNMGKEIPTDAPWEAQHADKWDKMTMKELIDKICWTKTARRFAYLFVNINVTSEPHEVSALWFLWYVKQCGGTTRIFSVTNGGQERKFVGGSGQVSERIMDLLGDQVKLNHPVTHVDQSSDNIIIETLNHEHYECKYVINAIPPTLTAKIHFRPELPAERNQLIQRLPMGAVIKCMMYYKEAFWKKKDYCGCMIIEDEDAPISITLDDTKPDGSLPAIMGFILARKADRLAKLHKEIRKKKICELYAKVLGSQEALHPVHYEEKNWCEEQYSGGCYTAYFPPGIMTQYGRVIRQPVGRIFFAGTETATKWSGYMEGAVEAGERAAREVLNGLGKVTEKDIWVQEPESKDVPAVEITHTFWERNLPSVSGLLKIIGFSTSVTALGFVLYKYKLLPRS
Assay: Inhibition of recombinant human MAO-A at 10 uM using kynuramine as substrate after 30 mins by fluorescence method relative to control
Conditions: 0.5 h

Structure (SMILES) | inhibition at 10 µM
CC(=O)c1ccc(OCCCCCCN2CCN(Cc3ccccc3)CC2)cc1O | < 5%
CC(=O)c1ccc(OCCCCCCN2CCN(c3ncccn3)CC2)cc1O | < 5%
CC(=O)c1ccc(OCCCCN2CCCCC2)cc1O | < 5%
CC(=O)c1ccc(OCCCCCCN2CCN(c3ccccn3)CC2)cc1O | < 5%
CC(=O)c1ccc(OCCCCCN2CCN(c3ncccn3)CC2)cc1O | < 5%
CC(=O)c1ccc(OCCCN2CCN(Cc3ccccc3)CC2)cc1O | < 5%

Tested on: not listed separately
Assay: Metal chelating activity assessed as compound-Fe2+ complex formation at 37.5 uM after 30 mins by UV-Visible spectrophotometric method
Conditions: not given

Structure (SMILES) | Activity
CC(=O)c1ccc(OCCCN2CCN(Cc3ccccc3)CC2)cc1O | inactive

Tested on: not listed separately
Assay: Metal chelating activity assessed as compound-Cu2+ complex formation by measuring red shift at 37.5 uM after 30 mins by UV-Visible spectrophotometric method
Conditions: not given

Structure (SMILES) | Activity
CC(=O)c1ccc(OCCCN2CCN(Cc3ccccc3)CC2)cc1O | Active
